ChEMBL document CHEMBL3593206, “SAR Studies of Exosite-Binding Substrate-Selective Inhibitors of A Disintegrin And Metalloprotease 17 (ADAM17) and Application as Selective in Vitro Probes” (J Med Chem, 2015)
The source made the active and inactive calls. The rule behind the calls is not given here.

Tested on: A549
Assay: Potentiation of etoposide-mediated inhibition of human A549 cell viability at 40 uM incubated for 1 hr followed by etoposide addition measured after 72 hrs by CellTiter-Glo assay
Type: functional, cell-based
Method in brief: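 A549 cells (1250 per well) in serum-free F12 were pretreated 1 h at 37 °C with 40 μM final test compound. Gefitinib, etoposide or doxorubicin was then added as 10-point 1:3 dilutions from 300 μM. After 72 h, viability was read by CellTiter-Glo luminescence and scaled between 100 μM gefitinib (0%) and 1% DMSO (100%).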

O=C1NC[C@@H](Cc2ccc(O)cc2)N(C[C@@H]2CCCN2C[C@@H](Cc2ccc3ccccc3c2)N2CC(Cc3ccc(O)cc3)N(CCC34CC5CC(CC(C5)C3)C4)C(=O)C2=O)C1=O (single isomer, unassigned)
Activity: inactive
